What was measured:
Type in all cases: functional
[1] = test system: Onchocerca gutturosa; assay: Mean motility score for treated Onchocerca gutturosa involving LLCMK2 feeder cells at a concentration of 3.1*10e-6 M at 1.5 h
Procedure, shortened: (§1)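 Single male O. gutturosa worms (obtained following abattoir slaughter) per well in Eagle's MEM with 10% heat-inactivated fetal calf serum, penicillin, streptomycin, amphotericin B and bicarbonate, over LLCMK2 feeder cells, 5% CO2 in air. Drug dissolved in DMSO; controls received matched DMSO ≤0.016%. Motility scored 0 (immotile) to 10 (maximum control activity) every 30 min to 4.5 h, then days 1, 2, 3, 4, 7.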

[2] = test system: Onchocerca gutturosa; assay: Mean motility score for treated Onchocerca gutturosa involving LLCMK2 feeder cells at a concentration of 1.95*10e-8 M at 4 h
Procedure, shortened: (§2)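 One male O. gutturosa per well over LLCMK2 feeder cells in MEM with 10% heat-inactivated FCS, antibiotics and bicarbonate, 5% CO2; compound introduced in DMSO (≤0.016%, equal DMSO in controls). Motility scored 0 (immotile) to 10 (maximal control activity) every 30 min to 4.5 h, then at 1, 2, 3, 4 and 7 days.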

[3] = test system: Onchocerca gutturosa; assay: Colorimetric quantification of male Onchocerca gutturosa viability, expressed as % inhibition of formazan formation at 3.1*10e-6 M conc. by using tetrazolium Dye MTT assay
Procedure, shortened: (§3)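 Single intact male O. gutturosa, cultured with LLCMK2 feeder cells in MEM + 10% heat-inactivated FCS (5% CO2), drug added from DMSO (≤0.016% DMSO in controls). MTT read after 168 h: worm in 0.5 mg/mL MTT, 30 min at 36.5 °C, formazan solubilized in DMSO 1 h at room temperature, absorbance 490 nm vs DMSO blank.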

[4] = test system: Onchocerca gutturosa; assay: Mean motility score for treated Onchocerca gutturosa involving LLCMK2 feeder cells at a concentration of 4.88*10e-8M at 3.5 h; procedure, shortened: as §1
[5] = test system: Onchocerca gutturosa; assay: Mean motility score for treated Onchocerca gutturosa involving LLCMK2 feeder cells at a concentration of 3.1*10e-6 M at 2.5 h; procedure, shortened: as §1
[6] = test system: Onchocerca gutturosa; assay: Mean motility score for treated Onchocerca gutturosa involving LLCMK2 feeder cells at a concentration of 1.95*10e-8 M at 24 h; procedure, shortened: as §2
[7] = test system: Onchocerca gutturosa; assay: Mean motility score for treated Onchocerca gutturosa involving LLCMK2 feeder cells at a concentration of 3.1*10e-6 M at 3 h; procedure, shortened: as §1
[8] = test system: Onchocerca gutturosa; assay: Mean motility score for treated Onchocerca gutturosa involving LLCMK2 feeder cells at a concentration of 1.95*10e-8 M at 3 h; conditions: in the assay text read “1.95*10e-7 M” for “1.95*10e-8 M”; procedure, shortened: as §2
[9] = test system: Onchocerca gutturosa; assay: Mean motility score for treated Onchocerca gutturosa involving LLCMK2 feeder cells at a concentration of 3.1*10e-6 M at 0.5 h; procedure, shortened: as §1
[10] = test system: Onchocerca gutturosa; assay: Mean motility score for treated Onchocerca gutturosa involving LLCMK2 feeder cells at a concentration of 3.1*10e-6 M at 48 h; procedure, shortened: as §1
[11] = test system: Onchocerca gutturosa; assay: Mean motility score for treated Onchocerca gutturosa involving LLCMK2 feeder cells at a concentration of 4.88*10e-8M at 4.5 h; procedure, shortened: as §1
[12] = test system: Onchocerca gutturosa; assay: Mean motility score for treated Onchocerca gutturosa involving LLCMK2 feeder cells at a concentration of 3.1*10e-6 M at 72 h; procedure, shortened: as §1
[13] = test system: Onchocerca gutturosa; assay: Colorimetric quantification of male Onchocerca gutturosa viability, expressed as % inhibition of formazan formation at 3.05*10e-9 M conc. by using tetrazolium Dye MTT assay; procedure, shortened: as §3
[14] = test system: Onchocerca gutturosa; assay: Mean motility score for treated Onchocerca gutturosa involving LLCMK2 feeder cells at a concentration of 1.95*10e-8 M at 72 h; procedure, shortened: as §2
[15] = test system: Onchocerca gutturosa; assay: Mean motility score for treated Onchocerca gutturosa involving LLCMK2 feeder cells at a concentration of 3.05*10e-8 M at 0.5 h; procedure, shortened: as §2
[16] = test system: Onchocerca gutturosa; assay: Mean motility score for treated Onchocerca gutturosa involving LLCMK2 feeder cells at a concentration of 4.88*10e-8M at 168 h; procedure, shortened: as §1
[17] = test system: Onchocerca gutturosa; assay: Mean motility score for treated Onchocerca gutturosa involving LLCMK2 feeder cells at a concentration of 1.95*10e-8 M at 4.5 h; procedure, shortened: as §2
[18] = test system: Onchocerca gutturosa; assay: Mean motility score for treated Onchocerca gutturosa involving LLCMK2 feeder cells at a concentration of 4.88*10e-8M at 1 h; procedure, shortened: as §1
[19] = test system: Onchocerca gutturosa; assay: Mean motility score for treated Onchocerca gutturosa involving LLCMK2 feeder cells at a concentration of 1.95*10e-8 M at 168 h; procedure, shortened: as §2
[20] = test system: Onchocerca gutturosa; assay: Mean motility score for treated Onchocerca gutturosa involving LLCMK2 feeder cells at a concentration of 5*10e-5 M at 168 h; procedure, shortened: as §1
[21] = test system: Onchocerca volvulus; assay: Colorimetric quantification of male Onchocerca volvulus viability, expressed as % inhibition of formazan formation at 5*10e-6 M conc. by using tetrazolium Dye MTT assay
Procedure, shortened: (§4)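 Male O. volvulus dissected from human nodules within 24 h (kept in medium on ice), cultured without feeder cells in medium with 10% serum; drug from DMSO stock. MTT after 96 h: single worm, 0.5 mg/mL MTT, 30 min at 36.5 °C, formazan dissolved in DMSO 1 h at room temperature, absorbance 490 nm against DMSO blank.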

[22] = test system: Onchocerca gutturosa; assay: Mean motility score for treated Onchocerca gutturosa involving LLCMK2 feeder cells at a concentration of 3.05*10e-9 M at 1.5 h; procedure, shortened: as §2
[23] = test system: Onchocerca gutturosa; assay: Mean motility score for treated Onchocerca gutturosa involving LLCMK2 feeder cells at a concentration of 1.94*10e-7M at 2 h; procedure, shortened: as §2
[24] = test system: Onchocerca gutturosa; assay: Mean motility score for treated Onchocerca gutturosa involving LLCMK2 feeder cells at a concentration of 3.05*10e-9 M at 2.5 h; procedure, shortened: as §1
[25] = test system: Onchocerca gutturosa; assay: Mean motility score for treated Onchocerca gutturosa involving LLCMK2 feeder cells at a concentration of 1.94*10e-7M at 72 h; procedure, shortened: as §2
[26] = test system: Onchocerca gutturosa; assay: Mean motility score for treated Onchocerca gutturosa involving LLCMK2 feeder cells at a concentration of 1.21*10e-8M at 48 h; procedure, shortened: as §2
[27] = test system: Onchocerca volvulus; assay: Colorimetric quantification of male Onchocerca volvulus viability, expressed as % inhibition of formazan formation at 5*10e-5 M conc. by using tetrazolium Dye MTT assay; procedure, shortened: as §4
[28] = test system: Onchocerca gutturosa; assay: Mean motility score for treated Onchocerca gutturosa involving LLCMK2 feeder cells at a concentration of 3.05*10e-9 M at 2 h; procedure, shortened: as §1
[29] = test system: Onchocerca gutturosa; assay: Mean motility score for treated Onchocerca gutturosa involving LLCMK2 feeder cells at a concentration of 1.21*10e-8M at 96 h; procedure, shortened: as §2
[30] = test system: Onchocerca gutturosa; assay: Mean motility score for treated Onchocerca gutturosa involving LLCMK2 feeder cells at a concentration of 1.94*10e-7M at 24 h; procedure, shortened: as §2
[31] = test system: Acanthocheilonema viteae; assay: anti-filarial Activity was measured against Acanthocheilonema viteae in jirds at 50 mg/kg/day(5 days) dose
Procedure, shortened: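 Jirds with established B. pahangi or A. viteae infections were given drug once daily for 5 days by subcutaneous injection, at the maximum tolerated dose and, where supply allowed, graded lower doses. Tolerance was first checked in noninfected jirds with a single 200 mg/kg oral or subcutaneous dose, watching 72 h for excessive weight loss or death. Macrofilarial suppression was the read-out.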

[32] = test system: Onchocerca gutturosa; assay: Colorimetric quantification of male Onchocerca gutturosa viability, expressed as % inhibition of formazan formation at 1.21*10e-8M conc. by using tetrazolium Dye MTT assay; procedure, shortened: as §3

C/C(=N\NC(=S)N1CCCCCC1)c1ccccn1
Motility [1]: 9.8 | Motility [2]: 10 | Inhibition [3]: 90.2% | Motility [4]: 8.5 | Motility [5]: 8.5 | Motility [6]: 8 | Motility [7]: 9.3 | Motility [8]: 10 | Motility [9]: 9.5 | Motility [10]: 2.8 | Motility [11]: 9.8 | Motility [12]: 0 | Inhibition [13]: 19.5% | Motility [14]: 1 | Motility [15]: 9.8 | Motility [16]: 0 | Motility [17]: 9.5 | Motility [18]: 9 | Motility [19]: 0 | Motility [20]: 0 | Inhibition [21]: 58.2%

C/C(=N\NC(S)=Nc1ccccc1N)c1ccccn1
Motility [22]: 8.3 | Motility [23]: 9 | Motility [24]: 7.5 | Motility [25]: 1.5 | Motility [26]: 7.3 | Inhibition [27]: 53.8% | Motility [28]: 7.5 | Motility [29]: 3.8 | Motility [30]: 8 | Suppression [31]: 100% | Inhibition [32]: 27.9%

From ChEMBL document CHEMBL1125672, “2-acetylpyridine thiosemicarbazones. 13. Derivatives with antifilarial activity” (1991)
